Values after ≈ are worked out from the molar mass of the structure shown.
Key:
[1] = Compound was tested for in vitro cytotoxicity in KB cells after 3 days of incubation; assay type: functional; details: Homo sapiens, 72 h, read-out: ED50 (the source's name)
Summary of the method: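 KB human tumor cells exposed to drug for 3 days; read-out was cell number. ED50 was taken as the drug concentration giving 50% reduction in cell number. Values are marked as preliminary.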

[2] = target: DNA topoisomerase II (Homo sapiens) (UniProt P11388+Q02880); experiment: Compound was tested for inhibition against human DNA topoisomerase II; assay type: protein assay; design: concentration or dose not given beside the values; details: concentration not given here

Row | SMILES | EC50 [1] [µg/mL] | inhibition [2] [%]
1 | CCS[C@@H]1c2cc3c(cc2[C@@H](c2cc(OC)c(O)c(OC)c2)[C@H]2C(=O)OC[C@@H]21)OCO3 | 1.1 (≈ 2.47 µM) | 25
2 | C/C=C\C(=O)O[C@@H]1c2cc3c(cc2[C@@H](c2cc(OC)c(O)c(OC)c2)[C@H]2C(=O)OC[C@@H]21)OCO3 | 0.9 (≈ 1.92 µM) | –
3 | COc1cc([C@@H]2c3cc4c(c(O)c3C[C@H]3COC(=O)[C@@H]32)OCO4)cc(OC)c1O | 0.09 (≈ 0.225 µM) | 0
4 | COc1cc([C@@H]2c3cc4c(cc3[C@@H](OC(=O)CCC(=O)O)[C@H]3COC(=O)[C@H]23)OCO4)cc(OC)c1O | 1 (≈ 2 µM) | 0
5 | COc1cc([C@@H]2c3cc4c(cc3[C@@H](OC(C)=O)[C@H]3COC(=O)[C@H]23)OCO4)cc(OC)c1O | 0.2 (≈ 0.452 µM) | 25
6 | COc1cc([C@@H]2c3cc4c(c(OC(C)=O)c3C[C@H]3COC(=O)[C@@H]32)OCO4)cc(OC)c1O | 0.01 (≈ 0.0226 µM) | 0
7 | COc1cc([C@@H]2c3cc4c(c(OC(=O)OCc5ccccc5)c3C[C@H]3COC(=O)[C@@H]32)OCO4)cc(OC)c1O | 0.01 (≈ 0.0187 µM) | 25
8 | COc1cc([C@@H]2c3cc4c(cc3[C@@H](O)[C@H]3COC(=O)[C@H]23)OCO4)cc(OC)c1O [4'-DEMETHYLEPIPODOPHYLLOTOXIN] | 0.06 (≈ 0.15 µM) | 50
9 | COc1cc([C@@H]2c3cc4c(cc3[C@@H](OC(=O)c3ccccc3C(=O)O)[C@H]3COC(=O)[C@H]23)OCO4)cc(OC)c1O | 0.8 (≈ 1.46 µM) | –
10 | COc1cc([C@@H]2c3cc4c(c(O[C@@H]5O[C@H]6CO[C@@H](C)O[C@H]6[C@H](O)[C@@H]5O)c3C[C@H]3COC(=O)[C@@H]32)OCO4)cc(OC)c1O | 2 (≈ 3.4 µM) | –
11 | COc1cc([C@@H]2c3cc4c(c(OC(=O)CCC(=O)O)c3C[C@H]3COC(=O)[C@@H]32)OCO4)cc(OC)c1O | 0.01 (≈ 0.02 µM) | 0
12 | CCO[C@@H]1c2cc3c(cc2[C@@H](c2cc(OC)c(O)c(OC)c2)[C@H]2C(=O)OC[C@@H]21)OCO3 | 1.1 (≈ 2.57 µM) | 25
13 | COc1cc([C@@H]2c3cc4c(cc3[C@@H](OC(=O)Cc3ccccc3)[C@H]3COC(=O)[C@H]23)OCO4)cc(OC)c1O | 0.00028 (≈ 0.00054 µM) | –
14 | COc1cc([C@@H]2c3cc4c(cc3[C@@H](OC)[C@H]3COC(=O)[C@H]23)OCO4)cc(OC)c1O | 1.1 (≈ 2.65 µM) | 25
15 | CCC(=O)O[C@@H]1c2cc3c(cc2[C@@H](c2cc(OC)c(O)c(OC)c2)[C@H]2C(=O)OC[C@@H]21)OCO3 | 1 (≈ 2.19 µM) | 0
16 | CCC(=O)Oc1c2c(cc3c1OCO3)[C@@H](c1cc(OC)c(O)c(OC)c1)[C@H]1C(=O)OC[C@@H]1C2 | 0.005 (≈ 0.011 µM) | 25
17 | COc1cc([C@@H]2c3cc4c(c(O[C@@H]5O[C@@H](CO)[C@@H](O)[C@H](O)[C@@H]5O)c3C[C@H]3COC(=O)[C@@H]32)OCO4)cc(OC)c1O | 1.1 (≈ 1.96 µM) | 25
18 | COc1cc([C@@H]2c3cc4c(c(OC)c3C[C@H]3COC(=O)[C@@H]32)OCO4)cc(OC)c1O | 0.001 (≈ 0.00241 µM) | 25
19 | COc1cc([C@@H]2c3cc4c(c(O[C@@H]5O[C@H]6CO[C@@H](c7cccs7)O[C@H]6[C@H](O)[C@@H]5O)c3C[C@H]3COC(=O)[C@@H]32)OCO4)cc(OC)c1O | 2 (≈ 3.05 µM) | 25
20 | CCCC(=O)Oc1c2c(cc3c1OCO3)[C@@H](c1cc(OC)c(O)c(OC)c1)[C@H]1C(=O)OC[C@@H]1C2 | 0.004 (≈ 0.0085 µM) | 25
21 | COc1cc([C@@H]2c3cc4c(c(OC(=O)Cc5ccccc5)c3C[C@H]3COC(=O)[C@@H]32)OCO4)cc(OC)c1O | 0.01 (≈ 0.0193 µM) | –
22 | COc1cc([C@@H]2c3cc4c(cc3[C@@H](O[C@@H]3O[C@@H]5CO[C@@H](C)O[C@H]5[C@H](O)[C@H]3O)[C@H]3COC(=O)[C@H]23)OCO4)cc(OC)c1O [ETOPOSIDE] | 0.12 (≈ 0.204 µM) | > 88

Reference: ChEMBL document CHEMBL1124418, “Antitumor agents. 100. Inhibition of human DNA topoisomerase II by cytotoxic ether and ester derivatives of podophyllotoxin and alpha-peltatin” (1989)
